Experimental data taken from PMC8164216 (Pharmaceutical research, 2019).
Values joined by “and” are separate entries in the source; they are usually repeats but may differ in a detail not shown here. Equal values may be shown once. Marks after values point to notes of the source that are not given here.

Legend:
MCT1 [1] = biological target: T1, MCT1 (Mus musculus, UniProt P53986); test: Full TMDD model; format: in vivo, Female BALB/c mice
T1 sequence (P53986 1-493): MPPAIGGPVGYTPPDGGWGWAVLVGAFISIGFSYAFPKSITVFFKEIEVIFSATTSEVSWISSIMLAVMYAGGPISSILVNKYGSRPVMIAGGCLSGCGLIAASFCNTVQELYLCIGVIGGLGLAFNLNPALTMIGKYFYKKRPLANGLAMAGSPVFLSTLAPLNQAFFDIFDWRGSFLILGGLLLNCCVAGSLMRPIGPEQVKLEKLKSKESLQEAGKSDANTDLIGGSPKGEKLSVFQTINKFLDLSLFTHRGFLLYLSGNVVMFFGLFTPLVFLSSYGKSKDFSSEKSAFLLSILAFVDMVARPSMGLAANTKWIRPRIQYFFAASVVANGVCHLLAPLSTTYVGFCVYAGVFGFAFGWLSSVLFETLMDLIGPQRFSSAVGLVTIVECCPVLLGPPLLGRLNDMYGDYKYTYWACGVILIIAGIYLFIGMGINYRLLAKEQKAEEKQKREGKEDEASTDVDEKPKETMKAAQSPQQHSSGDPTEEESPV
T1 sequence (P18572 140-389 partner limits assumed): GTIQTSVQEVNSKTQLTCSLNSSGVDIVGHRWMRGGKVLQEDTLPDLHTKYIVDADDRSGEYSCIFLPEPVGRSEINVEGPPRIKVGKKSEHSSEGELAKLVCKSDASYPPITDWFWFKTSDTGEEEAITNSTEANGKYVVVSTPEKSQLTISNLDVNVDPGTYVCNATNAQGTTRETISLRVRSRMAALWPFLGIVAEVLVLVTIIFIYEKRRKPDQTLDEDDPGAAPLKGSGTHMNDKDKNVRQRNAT

[2] = Compartmental PK modeling with enterohepatic cycling and M-M elimination; format: in vivo, Female BALB/c mice; conditions: for Vp: simultaneous fit of IV and oral data; for Vmax / Km: M-M elimination; for CLb: clearance to bile compartment; for Km: female, BALB/c, mouse, plasma, other: intravenous and oral, fitted simultaneously
Outline: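 Female BALB/c mice (18–20 g) got the test compound in 20% w/v cyclodextrin in normal saline, by tail-vein IV (10, 50, 100 mg/kg) or oral gavage (100 mg/kg). Terminal cardiac blood (isoflurane, lithium heparin; n = 3–4/time point) was taken to 24 h, and plasma was assayed by LC/MS/MS. Naïve-pooled IV and oral data were fitted together by maximum likelihood to enterohepatic-cycling models with lag time and Michaelis-Menten elimination.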

[3] = Pharmacokinetic study in mice, non-compartmental analysis; format: in vivo, Female BALB/c mice
Outline: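 Mice were dosed IV by tail vein (10, 50, 100 mg/kg) or by oral gavage (100 mg/kg), in 20% w/v cyclodextrin-saline. Plasma from terminal cardiac puncture (n = 3–4/time point; 15 min–24 h IV, 10 min–24 h oral) was quantified by LC/MS/MS (LLOQ 0.15 ng/mL). Naïve-pooled non-compartmental analysis assumed 19 g body weight. AUC was by trapezoidal method, extrapolated to infinity. Fold change is relative to the 10 mg/kg IV dose.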

MCT1 [4] = conditions: murine 4T1 cells; cited from earlier work
[5] = breast tumor xenograft study; cited from earlier work
[6] = Compartmental PK modeling, full TMDD model; format: in vivo, Female BALB/c mice
MCT1 [7] = conditions: cited from earlier work
MCT2 = conditions: to a lesser extent than MCT1; cited from earlier work
[8] = female, BALB/c, mouse, plasma, iv, 10 mg/kg
[9] = female, BALB/c, mouse, plasma, iv, 50 mg/kg
[10] = female, BALB/c, mouse, plasma, iv, 100 mg/kg
[11] = female, BALB/c, mouse, plasma, po, 100 mg/kg

Cc1[nH]nc(C(F)(F)F)c1Cc1sc2c(c1C(=O)N1C[C@](C)(O)CO1)c(=O)n(C)c(=O)n2C(C)C [AZD3965, 5-[(4S)-4-hydroxy-4-methyl-1,2-oxazolidine-2-carbonyl]-1-isopropyl-3-methyl-6-{[3-methyl-5-(trifluoromethyl)-2H-pyrazol-4-yl]methyl}thieno[2,3-d]pyrimidine-2,4-dione]
Rtotal (total transporter concentration) (MCT1 [1]; Model C): 54.8 ± 4.90 μg/ml and 54.8 ± 4.90 (8.92) μg/ml
kon (MCT1 [1]; Model C, converted based on the molecular weight): 6.21 ± 5.92 (95. 3) μM^−1 h^−1
koff (MCT1 [1]; mouse): 0.00641 s⁻¹
CLd ([2]; Model A): 0.332 ± 0.064 (19.3) ml/h
F ([2]; Model A): 1.00 ± 0.003 (0.32)
ka ([2]; Model A): 3.39 ± 1.11 (32.7) h^−1
Vp ([2]; Model A (EHC model)): 48.6 ± 5.86 (12.1) ml
Vmax ([2]; Model A): 26.4 ± 8.30 (31.7) μg/h
CLb ([2]; Model A): 0.529 ± 0.074 (13.9) ml/h
ko ([2]; Model A, first-order rate constant of release from bile): 0.0015 ± 0.0004 ^a (29.0) h^−1
Tlag ([2]; Model A, fixed in final estimation): 5.92 (Fixed) h
CLd ([2]; Model B): 0.023 ± 0.003 (11.1) ml/h
F ([2]; Model B): 0.998 ± 0.003 (0.31)
ka ([2]; Model B): 5.13 ± 1.98 (38.6) h^−1
Vp ([2]; Model B (simplified EHC model)): 55.8 ± 5.20 (9.35) ml
Tlag.iv ([2]; Model B, IV): 6.00 ± 0.0006 (0.01) h
Vmax ([2]; Model B): 411 ± 42.0 (10.3) μg/h
CLb ([2]; Model B): 0.178 ± 0.019 (10.8) ml/h
Tlag.po ([2]; Model B, oral): 5.90 ± 0.06 (1.05) h
ko ([2]; Model B, zero-order rate constant of release from bile): 0.386 ± 0.146 ^b (37.9) ng/h
Km ([2]; Model A): 9.59 ± 4.63 µg/mL
Km ([2]; Model B): 385 ± 58 µg/mL
Vc/F ([3]; IV 10 mg/kg, mice (19 g)): 53.4 mL
AUC0−∞, fold change from the lowest IV dose ([3]; IV 50 mg/kg vs 10 mg/kg): 8.36 fold
CL, fold change from the lowest IV dose ([3]; IV 50 mg/kg vs 10 mg/kg): 0.50 fold
Cmax, fold change from the lowest IV dose ([3]; IV 50 mg/kg vs 10 mg/kg): 7.49 fold
Vss, fold change from the lowest IV dose ([3]; IV 50 mg/kg vs 10 mg/kg): 0.58 fold
t1/2, fold change from the lowest IV dose ([3]; IV 50 mg/kg vs 10 mg/kg): 0.89 fold
λz, fold change from the lowest IV dose ([3]; IV 50 mg/kg vs 10 mg/kg): 1.12 fold
Vc/F ([3]; IV 50 mg/kg, mice (19 g)): 31.0 mL
AUC0−∞, fold change from the lowest IV dose ([3]; IV 100 mg/kg vs 10 mg/kg): 17.5 fold
CL, fold change from the lowest IV dose ([3]; IV 100 mg/kg vs 10 mg/kg): 0.47 fold
Cmax, fold change from the lowest IV dose ([3]; IV 100 mg/kg vs 10 mg/kg): 13.6 fold
Vss, fold change from the lowest IV dose ([3]; IV 100 mg/kg vs 10 mg/kg): 0.65 fold
t1/2, fold change from the lowest IV dose ([3]; IV 100 mg/kg vs 10 mg/kg): 0.87 fold
λz, fold change from the lowest IV dose ([3]; IV 100 mg/kg vs 10 mg/kg): 1.16 fold
Vc/F ([3]; IV 100 mg/kg, mice (19 g)): 34.6 mL
AUC(0-inf) [3, 8]: 4940 ng·h/mL
Cmax [3, 8]: 4020 ng/mL
Vd [3, 8]: 0.0442 L
clearance [3, 8]: 0.773 mL/min
concentration at 24 h [3, 8]: 0.285 ng/mL
half-life [3, 8]: 2.91 h
k el [3, 8]: 6.61e-05 s⁻¹
AUC(0-inf) [3, 9]: 41300 ng·h/mL
Cmax [3, 9]: 30100 ng/mL
Vd [3, 9]: 0.0256 L
clearance [3, 9]: 0.383 mL/min
half-life [3, 9]: 2.6 h
k el [3, 9]: 7.39e-05 s⁻¹
AUC(0-inf) [3, 10]: 86400 ng·h/mL
Cmax [3, 10]: 54500 ng/mL
Vd [3, 10]: 0.0286 L
clearance [3, 10]: 0.367 mL/min
half-life [3, 10]: 2.51 h
k el [3, 10]: 7.64e-05 s⁻¹
bioavailability ([3]; female, BALB/c, mouse, plasma, oral, 100 mg/kg): 82.7%
AUC(0-inf) [3, 11]: 71400 ng·h/mL
Cmax [3, 11]: 30300 ng/mL
Tmax [3, 11]: 0.333 h
half-life [3, 11]: 4.46 h
k el [3, 11]: 4.33e-05 s⁻¹
CL/F ([3]; oral 100 mg/kg, mice (19 g)): 26.6 mL/h
Vc/F ([3]; oral 100 mg/kg, mice (19 g)): 171 mL
duration of inhibition of L-lactate uptake (MCT1 [4]): up to 5 h
pre-incubation period for maximal inhibition of L-lactate uptake (MCT1 [4]): 5 min
concentration in 4T1 tumor versus plasma [5]: 25.5 fold
ka ([6]; Model C): 34.4 ± 4.80 (14.0) h^−1
kpt ([6]; Model C): 0.302 ± 0.074 (24.7) h^−1
ktp ([6]; Model C): 0.452 ± 0.041 (9.12) h^−1
Vp ([6]; Model C (full TMDD model), fixed): 2.04 ml and 2.04 (Fixed) ml
Ki (MCT1 [7]): 1.6 nM
activity against MCT2 (MCT2): some activity
